In ChEMBL document CHEMBL3588858, “Peptidomimetic β-Secretase Inhibitors Comprising a Sequence of Amyloid-β Peptide for Alzheimer's Disease” (J Med Chem, 2015):
Numbered stars: 1 amine (or outer) side, 2 acyl side, 3 side chain; on linkers, the order of the positions; unused ones are H or OH. Square brackets hold non-standard residues; d marks the D form. Peptide text beside a SMILES is read from it. LeuΨ(S-CHOHCH2)Ala = CC(C)C[C@H](N[*:1])[C@@H](O)C[C@@H](C)C(=O)[*:2]

How the values were obtained:
[1] = tested on: Serum; experiment: Metabolic stability in female mouse serum at 0.53 mg/kg, iv by HPLC-FLU analysis; format: ADME, organism-based; conditions: in vivo
In short: (§1)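 Female mice (8–12 weeks, 22–37 g) and male Wistar rats (8–12 weeks, 182–201 g) were fasted 24 h, then dosed iv at 0.53 mg/kg in PBS, in triplicate. Animals were sacrificed at 0.5, 1 and 2 h under pentobarbital. Blood was taken by cardiac puncture and brains perfused with chilled saline. Serum was acetonitrile-precipitated. Whole mouse brain, or rat cortex and hippocampus, was homogenized with an internal standard, HPLC-purified, then analysed by HPLC-FLU and ESI LC-MS.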

[2] = tested on: Cortex; experiment: Metabolic stability in Wistar rat brain cortex at 0.53 mg/kg, iv after 2 hrs by HPLC-FLU analysis; format: ADME, organism-based; conditions: in vivo; in short: as §1
[3] = Cytotoxicity against human Caco2 cells assessed as cell viability at 25 to 50 uM after 4 to 24 hrs by MTS assay; format: cell-based; conditions: Caco-2 cells, read-out: Activity
In short: (§2)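 Confluent Caco-2 cells (passage 26 to 41, grown in high-glucose DMEM with 10% FBS and 1% non-essential amino acids) exposed to test compounds from 2.5 nM to 50 µM in DMEM with 0.5% FBS for 4 h or 24 h. Medium replaced by MTS, 4 h at 37 °C, absorbance read at 490 nm. Viability given as % of cells in 0.5% FBS DMEM.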

[4] = species: Homo sapiens; experiment: Selectivity ratio of Ki(app) for human recombinant BACE2 to Ki for human recombinant BACE1
[5] = tested on: Brain; experiment: Retention time of the compound in female mouse brain at 0.53 mg/kg, iv by HPLC-FLU analysis; format: ADME, organism-based; conditions: in vivo; in short: as §1
[6] = Half life in mouse brain by HPLC-FLU analysis; format: ADME, tissue-based
In short: (§3)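 Peptide solution (50 µM in PBS, 2% DMSO) was mixed 1:4 with human serum or 10% mouse brain homogenate (PBS, 0.5% Triton X-100) and incubated at 37 °C for varying times. Reactions were stopped with acetonitrile and proteins spun out. Intact peptide was quantified by HPLC-FLU against per-compound calibration curves, following decay to about 50%. t1/2 was interpolated from a monophasic model fit; n = 3.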

[7] = Half life in human serum by HPLC-FLU analysis; format: ADME, cell-free; in short: as §3
[8] = tested on: Serum; experiment: Metabolic stability in Wistar rat serum at 0.53 mg/kg, iv after 2 hrs by HPLC-FLU analysis; format: ADME, organism-based; conditions: in vivo; in short: as §1
[9] = tested on: Caco-2; experiment: Cytotoxicity against human Caco2 cells assessed as cell viability at 25 to 50 uM after 24 hrs by MTS assay; format: cell-based; conditions: caco-2, 24 h; in short: as §2
[10] = tested on: Brain; experiment: Retention time of the compound in female mouse brain treated with 0.53 mg/kg, iv (3S,6S,9S,12S,15S,18S,21R,23S,24S,27S,30S,33S)-33-acetamido-15-benzyl-3-carbamoyl-6-(2-carboxyethyl)-27-(carboxymethyl)-23-hydroxy-12-(4-hydroxybenzyl)-24,30-diisobutyl-18-isopropyl-9,21-dimethyl-5,8,11,14,17,20,26,29,32-nonaoxo-4,7,10,13,16,19,25,28,31-nonaazahexatriacontane-1,36-dioic acid by HPLC-FLU analysis; format: ADME, organism-based; conditions: in vivo; in short: as §1
[11] = Drug uptake in female mouse brain at 0.53 mg/kg, iv up to 1 hr by HPLC-FLU analysis; format: ADME, organism-based; conditions: read-out: Drug uptake; in short: as §1
[12] = tested on: Cortex; experiment: Drug formation in Wistar rat brain cortex treated with 0.53 mg/kg, iv (3S,6S,9S,12S,15S,18S,21R,23S,24S,27S,30S,33S)-33-acetamido-15-benzyl-3-carbamoyl-6-(2-carboxyethyl)-27-(carboxymethyl)-23-hydroxy-12-(4-hydroxybenzyl)-24,30-diisobutyl-18-isopropyl-9,21-dimethyl-5,8,11,14,17,20,26,29,32-nonaoxo-4,7,10,13,16,19,25,28,31-nonaazahexatriacontane-1,36-dioic acid measured after 2 hrs by …; format: ADME, organism-based; conditions: in vivo
[13] = tested on: Serum; experiment: Drug formation in Wistar rat serum treated with 0.53 mg/kg, iv (3S,6S,9S,12S,15S,18S,21R,23S,24S,27S,30S,33S)-33-acetamido-15-benzyl-3-carbamoyl-6-(2-carboxyethyl)-27-(carboxymethyl)-23-hydroxy-12-(4-hydroxybenzyl)-24,30-diisobutyl-18-isopropyl-9,21-dimethyl-5,8,11,14,17,20,26,29,32-nonaoxo-4,7,10,13,16,19,25,28,31-nonaazahexatriacontane-1,36-dioic acid measured after 2 hrs by HPLC-FLU/LC-MS …; format: ADME, organism-based; conditions: in vivo
[14] = tested on: Brain; experiment: Drug formation in female mouse brain treated with 0.53 mg/kg, iv (3S,6S,9S,12S,15S,18S,21R,23S,24S,27S,30S,33S)-33-acetamido-15-benzyl-3-carbamoyl-6-(2-carboxyethyl)-27-(carboxymethyl)-23-hydroxy-12-(4-hydroxybenzyl)-24,30-diisobutyl-18-isopropyl-9,21-dimethyl-5,8,11,14,17,20,26,29,32-nonaoxo-4,7,10,13,16,19,25,28,31-nonaazahexatriacontane-1,36-dioic acid measured up to 2 hrs by HPLC-FLU/LC-MS …; format: ADME, organism-based; conditions: in vivo

For `CC(=O)N[C@@H](CCC(=O)O)C(=O)N[C@@H](CC(C)C)C(=O)N[C@@H](CC(=O)O)C(=O)N[C@@H](CC(C)C)[C@@H](O)C[C@@H](C)C(=O)N[C@H](C(=O)N[C@@H](Cc1ccccc1)C(=O)N[C@@H](Cc1ccc(O)cc1)C(=O)N[C@@H](C)C(=O)N[C@@H](CCC(=O)O)C(=O)N[C@@H](CC(=O)O)C(N)=O)C(C)C` (Ac-ELD[LeuΨ(S-CHOHCH2)Ala]VFYAED-NH2), which Stability [1] is on record?
Its Stability is “Unstable”.

And the Stability [2]?
The Stability was “Unstable”.

What about the viability at 50 µM [3] of the same compound?
The viability at 50 µM was greater than 80%.

And the Ratio [4]?
The Ratio was 9.2.

And the Retention_time [5]?
Its Retention_time is 23.6 min.

What about the half-life [6] of the same compound?
Its half-life is 3.43 h.

What about the half-life [7] of the same compound?
Its half-life is 6 h.

What about the Stability [8] of the same compound?
Its Stability is “Stable”.

And the Activity [9]?
The Activity was “Non-toxic”.

For `CC(C)C[C@H](NC(=O)[C@@H](N)CCC(=O)O)C(=O)N[C@@H](CC(=O)O)C(=O)N[C@@H](CC(C)C)[C@@H](O)C[C@@H](C)C(=O)N[C@H](C(=O)N[C@@H](CCC(=O)O)C(=O)N[C@@H](Cc1ccccc1)C(=O)O)C(C)C` (H-ELD[LeuΨ(S-CHOHCH2)Ala]VEF-OH), which viability at 50 µM [3] is on record?
The viability at 50 µM was greater than 80%.

What about the half-life [6] of the same compound?
The half-life was 5.8 h.

What about the half-life [7] of the same compound?
Its half-life is 2.2 h.

What about the Activity [9] of the same compound?
The Activity was “Non-toxic”.

Which results are given for `CC(C)C[C@H](NC(=O)[C@@H](N)CCC(=O)O)C(=O)N[C@@H](CC(=O)O)C(=O)N[C@@H](CC(C)C)[C@@H](O)C[C@@H](C)C(=O)N[C@H](C(=O)N[C@@H](Cc1ccccc1)C(=O)N[C@@H](Cc1ccc(O)cc1)C(=O)N[C@@H](C)C(=O)N[C@@H](CCC(=O)O)C(=O)N[C@@H](CC(=O)O)C(=O)O)C(C)C` (H-ELD[LeuΨ(S-CHOHCH2)Ala]VFYAED-OH)?
Ratio [4]: 7.5; Retention_time [10]: 22.9 min; half-life [6]: 6 h; half-life [7]: 3 h; concentration at 1 h [11]: 20 nM; Drug metabolism [12]: metabolite_detected; Drug metabolism [13]: metabolite_detected; Drug metabolism [14]: metabolite_detected

Which viability at up to 50 µM [3] does the source give for `CC(C)C[C@H](NC(=O)[C@@H](N)CCC(=O)O)C(=O)N[C@@H](CC(=O)O)C(=O)N[C@@H](CC(C)C)[C@@H](O)C[C@@H](C)C(=O)N[C@H](C(=O)N[C@@H](Cc1ccccc1)C(=O)N[C@@H](Cc1ccc(O)cc1)C(=O)N[C@@H](C)C(=O)N[C@@H](CCC(=O)O)C(=O)N[C@@H](CC(=O)O)C(N)=O)C(C)C` (H-ELD[LeuΨ(S-CHOHCH2)Ala]VFYAED-NH2) here?
The viability at up to 50 µM was greater than 80%.

What about the Ratio [4] of the same compound?
The Ratio was 7.5.

What about the half-life [6] of the same compound?
The half-life was 2.3 h.

And the half-life [7]?
Its half-life is 2.1 h.

What about the Activity [9] of the same compound?
Its Activity is “Non-toxic”.

Which results are given for `CC(C)C[C@H](NC(=O)[C@@H](N)CCC(=O)O)C(=O)N[C@@H](CC(=O)O)C(=O)N[C@@H](CC(C)C)[C@@H](O)C[C@@H](C)C(=O)N[C@H](C(=O)N[C@@H](Cc1ccccc1)C(=O)N[C@@H](Cc1ccccc1)C(=O)N[C@@H](C)C(=O)N[C@@H](CCC(=O)O)C(=O)N[C@@H](CC(=O)O)C(N)=O)C(C)C` (H-ELD[LeuΨ(S-CHOHCH2)Ala]VFFAED-NH2)?
viability at 50 µM [3]: > 80%; Ratio [4]: 3.7; Activity [9]: Non-toxic
